Assays:
[1] = Selectivity index, ratio of IC50 for HEK293 cells to IC50 for Plasmodium falciparum 3D7 after 72 hrs; type: toxicity, cell-based; conditions: human, read-out: Ratio IC50
How it was run: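 Parasite (3D7) viability assay and HEK293 viability assay, each with a 72 h exposure. Index taken as the ratio of the IC50 values, HEK293 over 3D7.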

Plasmodium falciparum [2] = assay: Antimalarial activity against Plasmodium falciparum 3D7 infected in RBC assessed as growth inhibition after 48 hrs by SYBR Green-I fluorescence assay; type: functional, organism-based; conditions: 3D7, 48 h
How it was run: (§1)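 Parasite-infected red cells exposed to compound for 48 h; growth read by SYBR Green-I fluorescence; IC50 derived. Where a ± is given, it is the standard deviation of three individual experiments.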

Plasmodium falciparum [3] = assay: Resistant index, ratio of IC50 for Plasmodium falciparum K1 to IC50 for Plasmodium falciparum 3D7; type: functional
How it was run: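 Ratio of K1 to 3D7 IC50 values. Each IC50 comes from a 48 h drug exposure of the P. falciparum strain, with growth read by SYBR Green-I fluorescence. Where spread is given, it is the standard deviation of three individual experiments.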

Plasmodium falciparum [4] = assay: Antimalarial activity against Plasmodium falciparum K1 infected in RBC assessed as growth inhibition after 48 hrs by SYBR Green-I fluorescence assay; type: functional, organism-based; conditions: K1, 48 h; how it was run: as §1
Plasmodium falciparum [5] = assay: Gametocytocidal activity against synchronous stage 4 to 5 of transgenic Plasmodium falciparum NF54 gametocyte harboring pfs16 promoter assessed as parasite viability after 72 hrs by MitoTracker Red CMXRos-based assay; type: functional, organism-based; conditions: NF54, 72 h
Plasmodium falciparum [6] = assay: Antimalarial activity against mid to late trophozoite stage of Plasmodium falciparum 3D7 infected in RBC assessed as abnormal mitochondria at 0.001 uM after 0.5 hrs by MitoTracker Red CMXRos-based fluorescence microscopic analysis relative to untreated control; type: functional
Plasmodium falciparum [7] = assay: Antimalarial activity against mid to late trophozoite stage of Plasmodium falciparum 3D7 infected in RBC assessed as nonviable parasite at 0.001 uM after 0.5 hrs by SYTO 61 staining-based flow cytometric analysis relative to untreated control; type: functional
Plasmodium falciparum [8] = assay: Antimalarial activity against mid to late trophozoite stage of Plasmodium falciparum 3D7 infected in RBC assessed as nonviable parasite at 0.0002 uM after 0.5 hrs by SYTO 61 staining-based flow cytometric analysis relative to untreated control; type: functional
Plasmodium falciparum [9] = assay: Ratio of IC50 for trophozoite stage of Plasmodium falciparum 3D7 infected in RBC after 5 hrs in presence of 5 uM ALLN to IC50 for trophozoite stage of Plasmodium falciparum 3D7 infected in RBC after 5 hrs in absence of ALLN; type: functional
How it was run: (§2)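 Trophozoite-stage parasites pulsed 5 h with compound, with or without ALLN (0.2 or 5 μM). Drug and ALLN then removed; culture continued a further 43 h before survival was assessed. Antagonism expressed as the ratio of IC50 with ALLN to IC50 without ALLN.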

Plasmodium falciparum [10] = assay: Antimalarial activity against mid to late trophozoite stage of Plasmodium falciparum 3D7 infected in RBC assessed as abnormal mitochondria at 0.0002 uM after 0.5 hrs by MitoTracker Red CMXRos-based fluorescence microscopic analysis relative to untreated control; type: functional
Plasmodium falciparum [11] = assay: Ratio of IC50 for trophozoite stage of Plasmodium falciparum 3D7 infected in RBC after 5 hrs in presence of 0.2 uM ALLN to IC50 for trophozoite stage of Plasmodium falciparum 3D7 infected in RBC after 5 hrs in absence of ALLN; type: functional; how it was run: as §2
Plasmodium falciparum [12] = assay: Antimalarial activity against trophozoite stage of Plasmodium falciparum 3D7 infected in RBC assessed as growth inhibition after 5 hrs by SYBR Green-I fluorescence assay; type: functional, organism-based; conditions: 3D7, 5 h
How it was run: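 Trophozoite-stage parasites pulsed with compound for 5 h. Drug then washed out and parasites cultured a further 43 h before survival was assessed.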

Plasmodium falciparum [13] = assay: Ratio of IC50 for trophozoite stage of Plasmodium falciparum 3D7 infected in RBC after 5 hrs to IC50 for Plasmodium falciparum 3D7 infected in RBC after 48 hrs; type: functional
Plasmodium falciparum [14] = assay: Gametocytocidal activity against synchronous stage 4 to 5 of transgenic Plasmodium falciparum NF54 gametocyte harboring pfs16 promoter assessed as inhibition of parasite viability at 60 uM after 72 hrs by MitoTracker Red CMXRos-based assay relative to control; type: functional; conditions: NF54, 72 h
Plasmodium falciparum [15] = assay: Antimalarial activity against mid to late trophozoite stage of Plasmodium falciparum 3D7 infected in RBC assessed as nonviable parasite at 200 uM after 0.5 hrs by SYTO 61 staining-based flow cytometric analysis relative to untreated control; type: functional
Plasmodium falciparum [16] = assay: Antimalarial activity against mid to late trophozoite stage of Plasmodium falciparum 3D7 infected in RBC assessed as abnormal mitochondria at 0.005 uM after 0.5 hrs by MitoTracker Red CMXRos-based fluorescence microscopic analysis relative to untreated control; type: functional
Plasmodium falciparum [17] = assay: Antimalarial activity against mid to late trophozoite stage of Plasmodium falciparum 3D7 infected in RBC assessed as nonviable parasite at 1000 uM after 0.5 hrs by SYTO 61 staining-based flow cytometric analysis relative to untreated control; type: functional
Plasmodium falciparum [18] = assay: Antimalarial activity against mid to late trophozoite stage of Plasmodium falciparum 3D7 infected in RBC assessed as abnormal mitochondria at 40 uM after 0.5 hrs by MitoTracker Red CMXRos-based fluorescence microscopic analysis relative to untreated control; type: functional
Plasmodium falciparum [19] = assay: Antimalarial activity against mid to late trophozoite stage of Plasmodium falciparum 3D7 infected in RBC assessed as nonviable parasite at 0.005 uM after 0.5 hrs by SYTO 61 staining-based flow cytometric analysis relative to untreated control; type: functional
Plasmodium falciparum [20] = assay: Antimalarial activity against mid to late trophozoite stage of Plasmodium falciparum 3D7 infected in RBC assessed as abnormal mitochondria at 200 uM after 0.5 hrs by MitoTracker Red CMXRos-based fluorescence microscopic analysis relative to untreated control; type: functional
[21] = Inhibition of beta-hematin formation after 24 hrs by spectrophotometric analysis in presence of nonidet P40; type: functional
Plasmodium falciparum [22] = assay: Antimalarial activity against mid to late trophozoite stage of Plasmodium falciparum 3D7 infected in RBC assessed as nonviable parasite at 40 uM after 0.5 hrs by SYTO 61 staining-based flow cytometric analysis relative to untreated control; type: functional
Plasmodium falciparum [23] = assay: Antimalarial activity against mid to late trophozoite stage of Plasmodium falciparum 3D7 infected in RBC assessed as abnormal mitochondria at 1000 uM after 0.5 hrs by MitoTracker Red CMXRos-based fluorescence microscopic analysis relative to untreated control; type: functional
Plasmodium falciparum [24] = assay: Antimalarial activity against mid to late trophozoite stage of Plasmodium falciparum 3D7 infected in RBC assessed as nonviable parasite at 1.7 uM after 0.5 hrs by SYTO 61 staining-based flow cytometric analysis relative to untreated control; type: functional
Plasmodium falciparum [25] = assay: Antimalarial activity against mid to late trophozoite stage of Plasmodium falciparum 3D7 infected in RBC assessed as abnormal mitochondria at 0.56 uM after 0.5 hrs by MitoTracker Red CMXRos-based fluorescence microscopic analysis relative to untreated control; type: functional
Plasmodium falciparum [26] = assay: Antimalarial activity against mid to late trophozoite stage of Plasmodium falciparum 3D7 infected in RBC assessed as nonviable parasite at 5 uM after 0.5 hrs by SYTO 61 staining-based flow cytometric analysis relative to untreated control; type: functional
Plasmodium falciparum [27] = assay: Antimalarial activity against mid to late trophozoite stage of Plasmodium falciparum 3D7 infected in RBC assessed as nonviable parasite at 15 uM after 0.5 hrs by SYTO 61 staining-based flow cytometric analysis relative to untreated control; type: functional
Plasmodium falciparum [28] = assay: Gametocytocidal activity against synchronous stage 1 to 3 of transgenic Plasmodium falciparum NF54 gametocyte harboring pfs16 promoter assessed as parasite viability after 72 hrs by luciferase reporter gene assay; type: functional, organism-based; conditions: NF54, 72 h
Plasmodium falciparum [29] = assay: Antimalarial activity against mid to late trophozoite stage of Plasmodium falciparum 3D7 infected in RBC assessed as nonviable parasite at 0.56 uM after 0.5 hrs by SYTO 61 staining-based flow cytometric analysis relative to untreated control; type: functional
Plasmodium falciparum [30] = assay: Antimalarial activity against mid to late trophozoite stage of Plasmodium falciparum 3D7 infected in RBC assessed as abnormal mitochondria at 5 uM after 0.5 hrs by MitoTracker Red CMXRos-based fluorescence microscopic analysis relative to untreated control; type: functional
Plasmodium falciparum [31] = assay: Antimalarial activity against mid to late trophozoite stage of Plasmodium falciparum 3D7 infected in RBC assessed as abnormal mitochondria at 1.7 uM after 0.5 hrs by MitoTracker Red CMXRos-based fluorescence microscopic analysis relative to untreated control; type: functional
Plasmodium falciparum [32] = assay: Antimalarial activity against mid to late trophozoite stage of Plasmodium falciparum 3D7 infected in RBC assessed as abnormal mitochondria at 15 uM after 0.5 hrs by MitoTracker Red CMXRos-based fluorescence microscopic analysis relative to untreated control; type: functional

For `Nc1cc(/C=C/c2n[nH]c3ccccc23)nc2ccccc12`, the selectivity ratio at 72 h [1] was 164, the IC50 (Plasmodium falciparum [2]) was 140 nM and the “Ratio IC50” value (Plasmodium falciparum [3]) was 2. The IC50 (Plasmodium falciparum [4]) was 400 nM.
Work on `CCCC[n+]1c(/C=C/c2c[nH]c3ccccc23)cc(N)c2ccccc21` yielded a selectivity ratio at 72 h [1] of 4, an IC50 (Plasmodium falciparum [2]) of 450 nM and an IC50 (Plasmodium falciparum [4]) of 440 nM.
`C[C@H]1[C@H](OC(=O)CCC(=O)O)O[C@@H]2O[C@@]3(C)CC[C@H]4[C@H](C)CC[C@@H]1[C@@]24OO3` [ARTESUNATE] gave an IC50 (Plasmodium falciparum [5]) of 8 nM.
With `CC1(C)N=C(N)N=C(N)N1OCCCOc1cc(Cl)c(Cl)cc1Cl` the IC50 (Plasmodium falciparum [2]) was 0.46 nM, the Activity (Plasmodium falciparum [6]) was 3% and the Activity (Plasmodium falciparum [7]) was 73%. For the same compound, the Activity (Plasmodium falciparum [8]) was 40%, the “Ratio IC50” value (Plasmodium falciparum [9]) was 0.7 and the Activity (Plasmodium falciparum [10]) was 3%. For the same compound, the “Ratio IC50” value (Plasmodium falciparum [11]) was 0.7, the IC50 (Plasmodium falciparum [12]) was 0.4 nM and the “Ratio IC50” value (Plasmodium falciparum [13]) was 0.9.
With `C[n+]1c(/C=C/c2c[nH]c3ncccc23)cc(N)c2ccccc21.[I-]` the selectivity ratio at 72 h [1] was 4, the IC50 (Plasmodium falciparum [2]) was 400 nM and the “Ratio IC50” value (Plasmodium falciparum [3]) was 0.3. It also gave an IC50 (Plasmodium falciparum [4]) of 250 nM.
In the case of `CNc1cc(/C=C/c2c(C)[nH]c3ccccc23)[n+](C)c2ccccc12`, the selectivity ratio at 72 h [1] is reported as 16, the IC50 (Plasmodium falciparum [2]) is reported as 1400 nM and the IC50 (Plasmodium falciparum [4]) is reported as 1600 nM.
For `CCN(CC)CCCC(C)Nc1ccnc2cc(Cl)ccc12` (configuration not stated) [CHLOROQUINE], the inhibition at 60 µM (Plasmodium falciparum [14]) was 100%, the Activity (Plasmodium falciparum [15]) was 36% and the Activity (Plasmodium falciparum [16]) was 12%. The Activity (Plasmodium falciparum [17]) was 85%, the Activity (Plasmodium falciparum [18]) was 0% and the Activity (Plasmodium falciparum [19]) was 84%. For the same compound, the Activity (Plasmodium falciparum [20]) was 5%, the IC50 [21] was 30000 nM and the Activity (Plasmodium falciparum [22]) was 23%. The Activity (Plasmodium falciparum [23]) was 8%.
In the case of `C[n+]1c(/C=C/c2c[nH]c3ccccc23)cc(N)c2ccc(Cl)cc21`, the selectivity ratio at 72 h [1] is reported as 2, the IC50 (Plasmodium falciparum [2]) is reported as 400 nM and the IC50 [21] is reported as 300000 nM. The IC50 (Plasmodium falciparum [4]) was 190 nM.
`Cc1[nH]c2ccccc2c1/C=C/c1cc(N)c2ccccc2[n+]1C.[I-]` showed an Activity (Plasmodium falciparum [24]) of 42%, an Activity (Plasmodium falciparum [25]) of 43% and a selectivity ratio at 72 h [1] of 18. For the same compound, the Activity (Plasmodium falciparum [26]) was 66%, the IC50 (Plasmodium falciparum [2]) was 170 nM and the “Ratio IC50” value (Plasmodium falciparum [3]) was 1.3. For the same compound, the Activity (Plasmodium falciparum [27]) was 86%, the IC50 (Plasmodium falciparum [28]) was 350 nM and the Activity (Plasmodium falciparum [29]) was 18%. It also gave an Activity (Plasmodium falciparum [30]) of 97%, an Activity (Plasmodium falciparum [31]) of 86% and an IC50 (Plasmodium falciparum [5]) of 1900 nM. The IC50 [21] was 220000 nM, the “Ratio IC50” value (Plasmodium falciparum [9]) was 1.7 and the Activity (Plasmodium falciparum [32]) was 99%. For the same compound, the “Ratio IC50” value (Plasmodium falciparum [11]) was 1, the IC50 (Plasmodium falciparum [12]) was 730 nM and the “Ratio IC50” value (Plasmodium falciparum [13]) was 4.3. The IC50 (Plasmodium falciparum [4]) was 230 nM.
